Assay results reported in ChEMBL document CHEMBL2385037, “Bioactive dimeric carbazole alkaloids from Murraya koenigii” (J Nat Prod, 2013).

Assays:
[1] = Inhibition of alpha glucosidase (unknown origin) assessed as p-nitrophenyl alpha-D-glucopyranoside conversion to p-nitrophenol after 30 mins by spectrophotometric analysis; parameters: species or system Homo sapiens
[2] = system: DNA; test: Displacement of ethidium bromide from calf thymus DNA assessed as […] at 1 to 50 uM by fluorescence spectrophotometric analysis relative to control; assay type: nucleic-acid assay; conditions: Bos taurus
Method in brief: (§1)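 Ethidium bromide displacement: emission of EB bound to CT-DNA (5 μM) is followed while compound is added over 0−50 μM. The Stern–Volmer Kq is the slope of I0/I versus [Q]. Kapp comes from KEB[EB] = Kapp[compound], taking the compound concentration at 50% loss of EB fluorescence, with KEB = 1.0 × 10^7 M−1 and [EB] = 5 μM.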

[3] = target: T1, Albumin (Bos taurus, UniProt P02769); test: Binding affinity to bovine serum albumin assessed as change in hypochromicity at 1 to 2.5 uM by spectrophotometric analysis relative to control; assay type: ADME; conditions: cattle, isolated protein
T1 sequence (P02769 whole entry): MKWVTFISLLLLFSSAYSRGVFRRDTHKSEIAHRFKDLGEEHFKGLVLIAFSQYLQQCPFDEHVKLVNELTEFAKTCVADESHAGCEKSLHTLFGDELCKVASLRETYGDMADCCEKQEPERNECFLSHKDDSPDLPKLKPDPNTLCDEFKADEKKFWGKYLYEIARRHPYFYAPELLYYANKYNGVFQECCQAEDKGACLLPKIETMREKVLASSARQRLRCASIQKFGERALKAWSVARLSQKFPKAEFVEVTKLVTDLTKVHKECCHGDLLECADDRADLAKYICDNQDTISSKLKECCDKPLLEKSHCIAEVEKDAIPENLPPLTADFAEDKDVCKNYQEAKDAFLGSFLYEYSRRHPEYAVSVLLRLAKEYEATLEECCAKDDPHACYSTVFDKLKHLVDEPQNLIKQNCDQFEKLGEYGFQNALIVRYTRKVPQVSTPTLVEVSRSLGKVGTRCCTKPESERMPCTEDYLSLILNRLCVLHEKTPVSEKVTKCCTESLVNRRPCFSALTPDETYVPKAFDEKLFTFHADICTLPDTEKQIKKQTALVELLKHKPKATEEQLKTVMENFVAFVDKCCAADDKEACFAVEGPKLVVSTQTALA

[4] = system: DNA; test: Displacement of ethidium bromide from calf thymus DNA assessed as decrease in fluorescence intensity by spectrophotometric analysis; assay type: nucleic-acid assay; conditions: Bos taurus; method in brief: as §1
[5] = system: Radical scavenging activity; test: Antioxidant activity assessed as DPPH free radical scavenging activity by spectrophotometric analysis; assay type: functional
[6] = target: T1, Albumin; test: Binding affinity to bovine serum albumin assessed decrease in fluorescence at 1 to 2.5 uM at 15 nm wavelength by fluorescence spectrophotometric analysis; assay type: ADME; conditions: cattle, isolated protein
Method in brief: (§2)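 Synchronous fluorescence: BSA (2 μM) is titrated with compound over 0−2.5 μM. Spectra are recorded at wavelength differences Δλ = 15 nm and Δλ = 60 nm.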

[7] = target: T1, Albumin; test: Binding affinity to bovine serum albumin assessed as decrease in fluorescence intensity by Scatchard plot analysis; assay type: ADME; conditions: cattle, isolated protein
Method in brief: (§3)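 Intrinsic fluorescence quenching: emission spectra of BSA (2 μM) are recorded with compound added over 0−2.5 μM. The quenching data are analysed by Stern–Volmer and Scatchard plots to give the quenching constant Kq, the binding constant and the number of binding sites n.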

[8] = target: T1, Albumin; test: Binding affinity to bovine serum albumin assessed as decrease in fluorescence intensity by Stern-Volmer plot analysis; assay type: ADME; conditions: cattle, isolated protein; method in brief: as §3
[9] = target: T1, Albumin; test: Binding affinity to bovine serum albumin assessed decrease in fluorescence at 1 to 2.5 uM at 60 nm wavelength by fluorescence spectrophotometric analysis; assay type: ADME; conditions: cattle, isolated protein; method in brief: as §2
[10] = target: T1, Albumin; test: Binding affinity to bovine serum albumin assessed blue shift at 3 uM by UV-vis spectrophotometric analysis; assay type: ADME; conditions: cattle, isolated protein
[11] = system: DNA; test: Displacement of ethidium bromide from calf thymus DNA assessed as decrease in fluorescence intensity by Stern-Volmer plot analysis; assay type: nucleic-acid assay; conditions: Bos taurus; method in brief: as §1
[12] = system: DNA; test: Binding affinity to calf thymus DNA by absorption titration; assay type: nucleic-acid assay; conditions: Bos taurus
Method in brief: (§4)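 CT-DNA absorption titration: compound held at 50 μM while CT-DNA is raised over 0−25 μM, and electronic absorption spectra are recorded. The intrinsic binding constant Kb is fitted from [DNA]/(εa − εf) versus [DNA], with DNA counted in base pairs. εa = Aobs/[compound]; εf and εb are the free and fully bound extinction coefficients.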

[13] = Antioxidant activity assessed as hydroxyl radical scavenging activity after 15 mins by spectrophotometric analysis; assay type: functional
[14] = Antioxidant activity assessed as nitric oxide scavenging activity after 150 mins by Greiss method; assay type: functional
[15] = system: DNA; test: Binding affinity to calf thymus DNA assessed as change in hypochromicity at 50 uM by UV-vis titration relative to control; assay type: nucleic-acid assay; conditions: Bos taurus; method in brief: as §4
[16] = system: HCT-116; test: Cytotoxicity against human HCT116 cells incubated for 24 hrs followed by compound washout measured after 48 hrs by MTT assay; assay type: functional, cell-based
[17] = system: AGS; test: Cytotoxicity against human AGS cells incubated for 24 hrs followed by compound washout measured after 48 hrs by MTT assay; assay type: functional, cell-based
[18] = system: HeLa; test: Cytotoxicity against human HeLa cells incubated for 24 hrs followed by compound washout measured after 48 hrs by MTT assay; assay type: functional, cell-based

Row | IC50 [1] | Activity [2] | Activity [3] | Kapp [4] | IC50 [5] | Activity [6] | Kb [7] | Kq [8] | Activity [9] | Activity [10] | Kq [11] | Kb [12] | IC50 [13] | IC50 [14] | Activity [15] | SMILES | IC50 [16] | IC50 [17] | IC50 [18]
1 | 41.2 µM | 22% | 36% | 0.5 ×10⁵ /M | 31.1 µM | Active | 0.72 ×10⁴ /M | 2.2 ×10⁵ /M | Active | Active | 0.1 ×10⁵ /M | 2.2 ×10⁵ /M | 8.8 µM | 7.2 µM | 55% | COc1ccc2c([nH]c3c4c(c(C)cc32)OC(C)(C/C=C(\C)CCC=C(C)C)C=C4)c1-c1ccc2[nH]c3c4c(c(C)cc3c2c1O)OC(C)(C/C=C(\C)CCC=C(C)C)C=C4 (stereo not given) |  |  | 
2 |  |  |  |  | 4.5 µM |  |  |  |  |  |  |  | 11.5 µM | 8.6 µM |  | Cc1cc(C(C)(C)C)c(O)c(C(C)(C)C)c1 [BUTYLATED HYDROXYTOLUENE] |  |  | 
3 |  |  |  |  | 4.7 µM |  |  |  |  |  |  |  | 19.4 µM | 4.7 µM |  | C[C@@H]1O[C@@H](OC[C@H]2O[C@@H](Oc3c(-c4ccc(O)c(O)c4)oc4cc(O)cc(O)c4c3=O)[C@H](O)[C@@H](O)[C@@H]2O)[C@H](O)[C@H](O)[C@H]1O [RUTIN] |  |  | 
4 | 45.4 µM | 44% | 47% | 1.6 ×10⁵ /M | 31.9 µM | Active | 1.02 ×10⁴ /M | 3.52 ×10⁵ /M | Active | Active | 0.32 ×10⁵ /M | 4.3 ×10⁵ /M | 12.3 µM | 6.5 µM | 82% | COc1ccc2c([nH]c3c4c(c(C)cc32)OC(C)(C/C=C(\C)CCC=C(C)C)C=C4)c1-c1c(O)ccc2[nH]c3c4c(c(C)cc3c12)OC(C)(C/C=C(\C)CCC=C(C)C)C=C4 (stereo not given) | 22.3 µM | 23.2 µM | 17.2 µM
5 | 15.2 µM |  |  |  |  |  |  |  |  |  |  |  |  |  |  | C[C@H]1O[C@H](O[C@H]2[C@H](O)[C@@H](O)[C@@H](O[C@H]3[C@H](O)[C@@H](O)C(O)O[C@@H]3CO)O[C@@H]2CO)[C@H](O)[C@@H](O)[C@@H]1N[C@H]1C=C(CO)[C@@H](O)[C@H](O)[C@H]1O (stereo not given in full) [ACARBOSE] |  |  | 
6 | 69 µM | 28% | 36% | 0.13 ×10⁵ /M | 41.8 µM | Active | 0.09 ×10⁴ /M | 2.21 ×10⁵ /M | Active | Active | 0.3 ×10⁵ /M | 2 ×10⁵ /M | 13.2 µM | 8.6 µM | 54% | COc1cc2c(cc1-c1c(OC)ccc3c1[nH]c1c4c(c(C)cc13)OC(C)(C/C=C(\C)CCC=C(C)C)C=C4)c1cc(C)c3c(c1n2C)C=CC(C)(C/C=C(\C)CCC=C(C)C)O3 (stereo not given) |  |  | 
